Each block holds one molecule with its values, some of them ahead of it. Activity calls are given as the source filed them. No cut-off for these calls is given here.
Assays:
Hamster [1] = experiment: Inhibition of human neutrophil elastase-induced lung hemorrhage in hamster at 10 mg/kg/hr, iv administered as infusion; format: functional; conditions: Cricetinae
Outline: (§1)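 Hamster lung hemorrhage induced by HNE instillation, with compound delivered by iv infusion over more than 70 min. BALF collected 1 h after HNE and centrifuged; supernatant absorbance at 414 nm used as hemorrhage measure; % inhibition reported.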

Hamster [2] = experiment: Inhibition of human neutrophil elastase-induced lung hemorrhage in hamster at 3 mg/kg/hr, iv administered as infusion; format: functional; conditions: Cricetinae; outline: as §1
Hamster [3] = experiment: Inhibition of human neutrophil elastase-induced lung hemorrhage in hamster at 3 mg/kg, iv administered as bolus dose; format: functional; conditions: Cricetinae
Outline: (§2)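 Hamster lung hemorrhage induced by HNE instillation; compound given as iv bolus. One hour after HNE, BALF collected and centrifuged; supernatant absorbance at 414 nm taken as hemorrhage; % inhibition reported.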

Hamster [4] = experiment: Inhibition of human neutrophil elastase-induced lung hemorrhage in hamster at 1 mg/kg/hr, iv administered as infusion; format: functional; conditions: Cricetinae; outline: as §1
Hamster [5] = experiment: Inhibition of human neutrophil elastase-induced lung hemorrhage in hamster at 10 mg/kg, iv administered as bolus dose; format: functional; conditions: Cricetinae; outline: as §2
Hamster [6] = experiment: Inhibition of human neutrophil elastase-induced lung hemorrhage in hamster at 30 mg/kg, iv administered as bolus dose; format: functional; conditions: Cricetinae; outline: as §2
Hamster [7] = experiment: Antiinflammatory activity in iv dosed hamster assessed as inhibition of LPS-induced lung edema; format: functional, Cricetinae
Outline: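 Hamsters given LPS intratracheally; jugular-vein infusion started immediately after LPS and continued up to 6 h. Whole-lung wet weight measured at 6 h after LPS and corrected for each animal's body weight.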

Hamster [8] = experiment: Inhibition of human neutrophil elastase-induced lung hemorrhage in iv dosed hamster administered as infusion; format: functional, Cricetinae; outline: as §1
Mus musculus [9] = species on record: Mus musculus; conditions: C3H/HeN, 10 to 100 mg/kg
[10] = Aqueous solubility in water; format: physicochemical
Hamster [11] = experiment: Inhibition of human neutrophil elastase-induced lung hemorrhage in iv dosed hamster administered as bolus dose; format: functional; conditions: Cricetinae; outline: as §2
Mus musculus [12] = experiment: Toxicity in mouse assessed as overt effects up to 300 mg/kg, iv; format: organism-based; design: dose 300 mg/kg, route intravenous; conditions: in vivo

SMILES: CC(C)[C@H](NC(=O)[C@@H]1CCCN1C(=O)[C@@H](NC(=O)CN1CCN(CC(=O)O)C1=O)C(C)C)C(=O)c1nc2ccccc2o1
inhibition in vivo at 10 mg/kg/hr (Hamster [1]): 90%
inhibition in vivo at 3 mg/kg/hr (Hamster [2]): 31%
inhibition in vivo at 3 mg/kg (Hamster [3]): 22%
inhibition in vivo at 1 mg/kg/hr (Hamster [4]): 25%
inhibition in vivo at 10 mg/kg (Hamster [5]): 68%

SMILES: CC(C)[C@H](NC(=O)[C@@H]1CCCN1C(=O)[C@@H](NC(=O)Cn1c(=O)ccn(CC(=O)O)c1=O)C(C)C)C(=O)c1nc2ccccc2o1
inhibition in vivo at 30 mg/kg (Hamster [6]): 94%
inhibition in vivo at 3 mg/kg (Hamster [3]): 34%
inhibition in vivo at 10 mg/kg (Hamster [5]): 47%

SMILES: CC(C)[C@H](NC(=O)[C@@H]1CCCN1C(=O)[C@@H](NC(=O)CN1CCN(CC(=O)O)C(=O)C1=O)C(C)C)C(=O)C(=O)NCc1ccccc1
inhibition in vivo at 10 mg/kg/hr (Hamster [1]): 89%
inhibition in vivo at 3 mg/kg/hr (Hamster [2]): 47%
inhibition in vivo at 1 mg/kg/hr (Hamster [4]): 31%

SMILES: COC(=O)C(=O)[C@@H](NC(=O)[C@@H]1CCCN1C(=O)[C@@H](NC(=O)CN1CCN(CC(=O)O)C(=O)C1=O)C(C)C)C(C)C
inhibition in vivo at 10 mg/kg/hr (Hamster [1]): 94%
inhibition in vivo at 3 mg/kg/hr (Hamster [2]): 48%

SMILES: CC(C)[C@H](NC(=O)[C@@H]1CCCN1C(=O)[C@@H](NC(=O)CN1CCC(=O)N(CC(=O)O)C1=O)C(C)C)C(=O)c1nc2ccccc2o1
inhibition in vivo at 3 mg/kg (Hamster [3]): 38%
inhibition in vivo at 10 mg/kg (Hamster [5]): 34%

SMILES: CC(C)[C@H](NC(=O)[C@@H]1CCCN1C(=O)[C@@H](NC(=O)COc1ccc(OCC(=O)O)cc1)C(C)C)C(=O)c1nc2ccccc2o1
inhibition in vivo at 30 mg/kg (Hamster [6]): 56%
inhibition in vivo at 10 mg/kg (Hamster [5]): 38%

SMILES: COC(=O)C(=O)[C@@H](NC(=O)[C@@H]1CCCN1C(=O)[C@@H](NC(=O)Cn1ccc(=O)n(CC(=O)O)c1=O)C(C)C)C(C)C
inhibition in vivo at 10 mg/kg/hr (Hamster [1]): 94%
inhibition in vivo at 3 mg/kg/hr (Hamster [2]): 43%
inhibition in vivo at 1 mg/kg/hr (Hamster [4]): 32%

SMILES: CC(C)[C@H](NC(=O)[C@@H]1CCCN1C(=O)[C@@H](NC(=O)CN1CC(=O)N(CC(=O)O)C1=O)C(C)C)C(=O)c1nc2ccccc2o1
inhibition in vivo at 30 mg/kg (Hamster [6]): 91%
inhibition in vivo at 10 mg/kg/hr (Hamster [1]): 78%
inhibition in vivo at 3 mg/kg/hr (Hamster [2]): 44%
inhibition in vivo at 3 mg/kg (Hamster [3]): 32%
inhibition in vivo at 1 mg/kg/hr (Hamster [4]): -7%
inhibition in vivo at 10 mg/kg (Hamster [5]): 67%

SMILES: CC(C)[C@H](NC(=O)[C@@H]1CCCN1C(=O)[C@@H](NC(=O)CN1CC(=O)N(CC(=O)O)CC1=O)C(C)C)C(=O)c1nc2ccccc2o1
inhibition in vivo at 10 mg/kg/hr (Hamster [1]): 90%
inhibition in vivo at 3 mg/kg/hr (Hamster [2]): 73%
inhibition in vivo at 3 mg/kg (Hamster [3]): 20%
inhibition in vivo at 1 mg/kg/hr (Hamster [4]): 55%
inhibition in vivo at 10 mg/kg (Hamster [5]): 67%

SMILES: Cc1cn(CC(=O)N[C@H](C(=O)N2CCC[C@H]2C(=O)N[C@H](C(=O)c2nc3ccccc3o2)C(C)C)C(C)C)c(=O)n(CC(=O)O)c1=O
inhibition in vivo at 30 mg/kg (Hamster [6]): 92%
inhibition in vivo at 10 mg/kg/hr (Hamster [1]): 56%
inhibition in vivo at 3 mg/kg/hr (Hamster [2]): 38%
inhibition in vivo at 3 mg/kg (Hamster [3]): 39%
inhibition in vivo at 1 mg/kg/hr (Hamster [4]): 33%
inhibition in vivo at 10 mg/kg (Hamster [5]): 70%

SMILES: Cc1nn(CC(=O)N[C@H](C(=O)N2CCC[C@H]2C(=O)N[C@H](C(=O)c2nc3ccccc3o2)C(C)C)C(C)C)c(=O)n(CC(=O)O)c1=O
inhibition in vivo at 10 mg/kg (Hamster [5]): 48%

SMILES: CC(C)[C@H](NC(=O)[C@@H]1CCCN1C(=O)[C@@H](NC(=O)CN1CCN(CC(=O)O)C(=O)C1=O)C(C)C)C(=O)c1nc2ccccc2o1
inhibition in vivo at 10 mg/kg/hr (Hamster [1]): 95%
inhibition in vivo at 3 mg/kg/hr (Hamster [2]): 76%
inhibition in vivo at 3 mg/kg (Hamster [3]): 57%
inhibition in vivo at 1 mg/kg/hr (Hamster [4]): 41%
inhibition in vivo at 10 mg/kg (Hamster [5]): 88%

solubility [10]: > 1000 mg/mL
SMILES: CC(C)[C@H](NC(=O)CN1CCN(CC(=O)O)C1=O)C(=O)N1CCC[C@H]1C(=O)N[C@H](C(=O)C(F)(F)F)C(C)C
MED (Hamster [7]): 3 mg/kg/h
inhibition in vivo at 10 mg/kg/hr (Hamster [1]): 97%
ED50 (Hamster [8]): 0.42 mg/kg/h
inhibition in vivo at 3 mg/kg/hr (Hamster [2]): 84%
inhibition (Mus musculus [9]): Active
inhibition in vivo at 1 mg/kg/hr (Hamster [4]): 45%
ED50 (Hamster [11]): 1.2 mg/kg
Activity (Mus musculus [12]): Non-toxic

SMILES: CC(C)[C@H](NC(=O)[C@@H]1CCCN1C(=O)[C@@H](NC(=O)Cn1ccc(=O)n(CC(=O)O)c1=O)C(C)C)C(=O)C(=O)NCc1ccccc1
inhibition in vivo at 10 mg/kg/hr (Hamster [1]): 90%
inhibition in vivo at 3 mg/kg/hr (Hamster [2]): 78%
inhibition in vivo at 1 mg/kg/hr (Hamster [4]): 32%

SMILES: CC(C)[C@H](NC(=O)[C@@H]1CCCN1C(=O)[C@@H](NC(=O)CN1C(=O)N(CC(=O)O)C(C)(C)C1=O)C(C)C)C(=O)c1nc2ccccc2o1
inhibition in vivo at 3 mg/kg (Hamster [3]): 20%
inhibition in vivo at 10 mg/kg (Hamster [5]): 59%

SMILES: CC(C)[C@H](NC(=O)Cn1ccc(=O)n(CC(=O)O)c1=O)C(=O)N1CCC[C@H]1C(=O)N[C@H](C(=O)C(F)(F)F)C(C)C (mixture of isomers)
inhibition in vivo at 10 mg/kg/hr (Hamster [1]): 79%
inhibition in vivo at 3 mg/kg/hr (Hamster [2]): 7.6%
inhibition in vivo at 1 mg/kg/hr (Hamster [4]): -1.2%

SMILES: CC(C)[C@H](NC(=O)[C@@H]1CCCN1C(=O)[C@@H](NC(=O)Cn1ccc(=O)n(CC(=O)O)c1=O)C(C)C)C(=O)c1nc2ccccc2o1
inhibition in vivo at 30 mg/kg (Hamster [6]): 97%
inhibition in vivo at 10 mg/kg/hr (Hamster [1]): 93%
inhibition in vivo at 3 mg/kg/hr (Hamster [2]): 62%
inhibition in vivo at 3 mg/kg (Hamster [3]): 24%
inhibition in vivo at 1 mg/kg/hr (Hamster [4]): 50%
inhibition in vivo at 10 mg/kg (Hamster [5]): 66%

SMILES: CC(C)[C@H](NC(=O)[C@@H]1CCCN1C(=O)[C@@H](NC(=O)Cn1ncc(=O)n(CC(=O)O)c1=O)C(C)C)C(=O)c1nc2ccccc2o1
inhibition in vivo at 3 mg/kg (Hamster [3]): 14%
inhibition in vivo at 10 mg/kg (Hamster [5]): 33%

SMILES: CC(C)[C@H](NC(=O)[C@@H]1CCCN1C(=O)[C@@H](NC(=O)CN1C(=O)N(CC(=O)O)C(=O)C1(C)C)C(C)C)C(=O)c1nc2ccccc2o1
inhibition in vivo at 3 mg/kg (Hamster [3]): 40%
inhibition in vivo at 10 mg/kg (Hamster [5]): 42%

SMILES: CC(C)[C@H](NC(=O)[C@@H]1CCCN1C(=O)[C@@H](NC(=O)CN1C(=O)CN(CC(=O)O)C1=O)C(C)C)C(=O)c1nc2ccccc2o1
inhibition in vivo at 30 mg/kg (Hamster [6]): 81%
inhibition in vivo at 10 mg/kg/hr (Hamster [1]): 53%
inhibition in vivo at 3 mg/kg/hr (Hamster [2]): 57%
inhibition in vivo at 3 mg/kg (Hamster [3]): 37%
inhibition in vivo at 1 mg/kg/hr (Hamster [4]): 39%
inhibition in vivo at 10 mg/kg (Hamster [5]): 72%

SMILES: CC(C)[C@H](NC(=O)[C@@H]1CCCN1C(=O)[C@@H](NC(=O)CN1CCN(CC(=O)O)CC1)C(C)C)C(=O)c1nc2ccccc2o1
inhibition in vivo at 10 mg/kg/hr (Hamster [1]): 87%
inhibition in vivo at 3 mg/kg/hr (Hamster [2]): 48%
inhibition in vivo at 3 mg/kg (Hamster [3]): 44%
inhibition in vivo at 1 mg/kg/hr (Hamster [4]): 34%
inhibition in vivo at 10 mg/kg (Hamster [5]): 70%
